Experimental data taken from the RNAGym collection of RNA variant scans (doi:10.1126/science.aae0568).
This sample holds only a part of the variants without activity.

B1: tRNA (parent)
chain: GUUCCGUUGGCGUAAUGGUAACGCGUCUCCCUCCUAAGGAGAAGACUGCGGGUUCGAGUCCCGUACGGAACG

Variants of: B1
Experiment: yeast fitness relative to wild type (ratio to wild type); higher = fitter; tRNA-Arg(CCU), competitive growth, 37 C, YPD
Procedure, shortened: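 Changes in genotype frequencies gave Darwinian fitness relative to wild type. Frequencies were read by 100-nucleotide paired-end sequencing of gene amplicons before and after pooled Saccharomyces cerevisiae strains, carrying tRNA-Arg(CCU) gene variants at the native locus, were competed in YPD at 37°C for 24 hours in six replicates. A genotype was kept only with ≥ 100 starting reads, and estimates < 0.5 were set to 0.5.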

Going from GUUCCGUUAGCGUAGAGGUAACCCGUCUCCCUCCUAAGGAGAAGACUGCGGGUUCGAGUCCCGUACGGCACG [G9A A15G U16A G23C A69C] to GUUCCGUUAGCGUAAUGGUGACGCGUCUCCCUCCUAAAGAGAAGACUGCGGGUUCGAGUCCUGUACGGAACG [G9A A20G G38A C62U], the yeast fitness rises from at most 0.5 to 0.676.

GUUCCGUUAGCGUGAUGGUAACGCGUCUCCCUCCUAAGGAGAAGACUGCGGGUUCAAGUCCCGUACAGAACG [G9A A14G G56A G67A] and GUUCCGUUAGCGUGAUGGUAACGCGUCUCCCUCCUAAGGAGAAGACUGCGGGUUCGAGUCUCGUACGGAGCG [G9A A14G C61U A70G] cannot be ordered by yeast fitness: at most 0.5 for the first, at most 0.5 for the second.

Going from GUUCCGUUAGCGUACUGGUAACGCGUCUCCCUCCUAAGGAGAAGACUGCGGGUUCGAGUCCCGUACGGAACG [G9A A15C] to GUUCCGUUAGCGUACUGGUAACGCGUCUCCCUCCUAAGGAGAAGACUGCGGGUUCAAGUCUCGUACGGAACG [G9A A15C G56A C61U], the yeast fitness falls from 0.788 to at most 0.5.

GUUCCGUUAGCGUACUGGUAACGCGUCUCCCUCCUAAGGAGAUGACUGCGGGUUCGAGUCCCGUACGGAACG [G9A A15C A43U] and GUUCCGUUAGCGUUAUGGUAACGCGUCUGCCUCAUAAGGAGAAGACUGCGGGUUCAAGUCCCGUACGGAACG [G9A A14U C29G C34A G56A] cannot be ordered by yeast fitness: at most 0.5 for the first, at most 0.5 for the second.

Going from GUUCCGUUAGCGUAAUGGUAGCGCGUCUGCCUCGUAAGGAGAAGACUGCGGGUUCGAGUCCCGUACGGAACG [G9A A21G C29G C34G] to GUUCCGUUAGCGUAGUGGUUACGCGUCCCCCUCCUAAGGAGAAGACUGCGGGUUCGAGUCCCGUACGGAACG [G9A A15G A20U U28C], the yeast fitness rises from at most 0.5 to 0.551.

First: GUUCCGUUAGCGUAGUGGUUACGCGUCCCCCUCCUAAGGAGAAGACUGCGGGUUCGAGUCCCGUACGGUACG [G9A A15G A20U U28C A69U]
Second: GUUCCGUGGGCGUAAUGGUAACGCGUCUCCCGCCUAAAGAGAAGACUGCGGGUUCCAGUCCCGUACGGAACG [U8G U32G G38A G56C]
The yeast fitness of the first is higher: 0.542 for the first, at most 0.5 for the second.

First: GUUCCGUGGGCGUAAUGGUAACGCGUCUCCCUCCCAAGGAGAAGACUGCGGGUUCGAGUCCCGUACGGAACG [U8G U35C]
Second: GUUCCGUGGGCGUAAUGGUAACGCGUCUCCCUCCGAAGGAGAAGACUGCGGGUUCGAGUCCCGUACGGAACG [U8G U35G]
The yeast fitness of the first is higher: 0.767 for the first, at most 0.5 for the second.

Going from GUUCCGUGGGCGUAAUGGUAACGCGCCUCCCUCCUAAGGAGAAGACUGCGGGUUCGAGUCCCGUACGGAACG [U8G U26C] to GUUCCGUUAGCGUCAUGGUAACGCGUCUCCCUCCUAAGGAGAAGACUGCGGGUUCGAGUCCCGUACGGAACG [G9A A14C], the yeast fitness falls from 0.592 to 0.591.

Compared with GUUCCGUUAGCGUGAUGGUAACGCGUCUCCCUCCUAAGGAGAAGACUGCGGGUUCGAGUCCCGUACGGAACG [G9A A14G], GUUCCGUUAGCGUAAUGGUAACGCGUCUCCCUCCUCAGGAGAAGACUACGGGUUCGAGUCCCGUACAGAACG [G9A A36C G48A G67A] is lower in yeast fitness: 0.908 for the first, at most 0.5 for the second.

Compared with GUUCCGUUAGCGUAAUGGUAACGCGUCUCCCUCCUGAGGAGAAGACUGCGGGUUCGAGUCCCGUACGUAACG [G9A A36G G68U], GUUCCGUGGGCGUAAUGGUAACGCGUCUCCCCGCUAAGGAGAAGACUGCGGGUUCGAGUCCCGUACGGAACG [U8G U32C C33G] is lower in yeast fitness: 0.743 for the first, at most 0.5 for the second.

First: GUUCCGUUAGCGUAUUGGUGACGCGUCUCCCUCCUAAGGAGAAGACUGCGGGUUCGAGUCCCGUUCGGAACG [G9A A15U A20G A65U]
Second: GUUCCGUUAGCGUAAUGGUGACGCGUCUCCCUCCUAAGGAGAAGACUGCGGGUUCGAGUCCCGUACGGAACG [G9A A20G]
The yeast fitness of the first is lower: at most 0.5 for the first, 1.05 for the second.

Going from GUUCCGUUAGCGUAUUGGUAACGCGUCUGCCUUCUCAGGAGAAGACUGCGGGUUCGAGUCCCGUACAGAACG [G9A A15U C29G C33U A36C G67A] to GUUCCGUUAGCGUCAUGGUAACGCGUCUCCCUCCUAAGGAGAAGACUGCGGGUUCGAAUCCCGUACGGAACG [G9A A14C G58A], the yeast fitness rises from at most 0.5 to 0.546.

First: GUUCCGUGGGCGUAAUGGUAACGCGUCUCCCUCCUAAGGAGAAGACUGCGGGCUCGAGUCCCGUACGGAACG [U8G U53C]
Second: GUUCCGUUAGCGUAAUGGUAACGCGUCUCCCUCCUAAGGAGAAGACUGCGGGUUCGAGUCCCGUACGGAACG [G9A]
The yeast fitness of the first is lower: 0.806 for the first, 0.991 for the second.

GUUCCGUUAGCGUUAUGGUAACGCGUCUGCCUCAUAAGGAGAAGACUGCGGGUUCGAGUCCUGUACGGAACG [G9A A14U C29G C34A C62U] and GUUCCGUUAGCGUUAUGGUAACGCGUCUCCCUCGUACGGAGAAGACUGCGGGUUCGAGUCCCGUACGGAACG [G9A A14U C34G A37C] cannot be ordered by yeast fitness: at most 0.5 for the first, at most 0.5 for the second.

Going from GUUCCGUUAGCGUAAUGGUAACGCGUCUCCCUCCUGAGGAGAAGAUUGCGGGUUCGAGUCCCGUACGGAACG [G9A A36G C46U] to GUUCCGUUAGCGUAAUGGUAACGCGUCUCCCUCCUUAGGAGAAGACUGCGGGUUCGAGUCCCGUACGGAACG [G9A A36U], the yeast fitness falls from 0.683 to 0.677.

Compared with GUUCCGUUAGCGUAAUGGUAACGCGUCUCCCUCCUGAGGAGAAGACUGCGGGUUCGAGUCCCGUACGGAACG [G9A A36G], GUUCCGUUAGCGUAAUGGUGACGCGUCUCUCUCCUAAGGAGAAGACUGCGGAUUCGAGUCCCGUACGAAACG [G9A A20G C30U G52A G68A] is lower in yeast fitness: 1.03 for the first, at most 0.5 for the second.

First: GUUCCGUUAGCGUAAUGGUGACGCGUCUCCCUCCUAAGGAGAAGACUGCGGGUUCGAGUCCCGCACGGAACG [G9A A20G U64C]
Second: GUUCCGUGGGCGUAAUGGUAACGCGUCUCCCUCCUAAGGAGAAGACUGCGGGUCCGAGUCCCGUACGGAACG [U8G U54C]
The yeast fitness of the first is higher: 0.674 for the first, 0.565 for the second.

First: GUUCCGUUAGCGUAAUGGUAUCGUGUCUUCCUCCUAAGGAGAAGACUGUGGGUUCGAGUCCCGUACGGAACG [G9A A21U C24U C29U C49U]
Second: GUUCCGUGGGCGUAAUGGUAACGCGUCUCCCUCCAAAGGAGAAGACUGCGGGUUCGAGUCCCGUACGGACCG [U8G U35A A70C]
The yeast fitness of the first is lower: at most 0.5 for the first, 0.524 for the second.

Going from GUUCCGUUAGCGUAAUGGUAACGCGUCUCCCUCCUGAGGAGAGGACUGCGGGUUCGAGUCCCGUACGGAACG [G9A A36G A43G] to GUUCCGUUAGCGUAAUGGUACCGCGUCUCCCUCCUAAGGAGAAGACUGCGGAUUCCAGUCCGGUAUGGAACG [G9A A21C G52A G56C C62G C66U], the yeast fitness falls from 0.748 to at most 0.5.
